Tested on: K562
Experiment: Cytotoxicity against human K562 cells after 72 hrs by alamar blue assay
Format: functional, cell-based
Conditions: K562, 72 h
Outline: (§1)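 Tumour lines grown in RPMI-1640 with 10% FBS, 2 mM L-glutamine, gentamycin, at 37°C/5% CO2, mycoplasma-free, used in exponential growth. Alamar blue added 4 h before end, absorbance 570/600 nm. IC50 by nonlinear regression, three independent experiments in duplicate.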

Structure (SMILES) | IC50 [µM]
C=C1C[C@@]23CC[C@@H]4[C@](C)(CO)[C@H](O)CC[C@@]4(C)[C@@H]2CC[C@H]1C3 | 82.2
C=C1C[C@@]23CC[C@@H]4C(C)(C)[C@H](O)CC[C@@]4(C)[C@@H]2CC[C@H]1C3 | 10.2
C=C1C[C@@]23CC[C@@H]4[C@](C)(C=O)[C@H](O)CC[C@@]4(C)[C@@H]2CC[C@H]1C3 | 8.24
C=C1C[C@@]23CC[C@@H]4C(C)(C)[C@H](OC(C)=O)CC[C@@]4(C)[C@@H]2CC[C@H]1C3 | > 75.7
C=C1C[C@@]23CC[C@H]4[C@@](C)(CCC[C@@]4(C)C(=O)O)[C@@H]2CC[C@@H]1C3 [KAURENOIC ACID] | 72.5
COc1cccc2c1C(=O)c1c(O)c3c(c(O)c1C2=O)C[C@@](O)(C(=O)CO)C[C@@H]3O[C@H]1C[C@H](N)[C@H](O)[C@H](C)O1 [DOXORUBICIN] | 1.25
C=C1C[C@@]23CC[C@H]4[C@@](C)(CC[C@@H](O)[C@@]4(C)C(=O)O)[C@@H]2CC[C@H]1C3 | 63.5

Tested on: K562
Experiment: Selectivity index, ratio of IC50 for concanavalin-A stimulated human PBMCs to IC50 for human K562 cells
Conditions: not given
Outline: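 SI calculated as IC50 in ConA-stimulated PBMC divided by IC50 in K562, both from 72 h alamar blue assays.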

Structure (SMILES) | Ratio IC50
C=C1C[C@@]23CC[C@@H]4[C@](C)(C=O)[C@H](O)CC[C@@]4(C)[C@@H]2CC[C@H]1C3 | 2.9
COc1cccc2c1C(=O)c1c(O)c3c(c(O)c1C2=O)C[C@@](O)(C(=O)CO)C[C@@H]3O[C@H]1C[C@H](N)[C@H](O)[C@H](C)O1 [DOXORUBICIN] | 7.5

Tested on: HepG2
Experiment: Cytotoxicity against human HepG2 cells after 72 hrs by alamar blue assay
Format: functional, cell-based
Conditions: HepG2, 72 h
Outline: as §1

Structure (SMILES) | IC50 [µM]
C=C1C[C@@]23CC[C@@H]4[C@](C)(CO)[C@H](O)CC[C@@]4(C)[C@@H]2CC[C@H]1C3 | 82.2
C=C1C[C@@]23CC[C@@H]4C(C)(C)[C@H](O)CC[C@@]4(C)[C@@H]2CC[C@H]1C3 | 67.2
C=C1C[C@@]23CC[C@@H]4[C@](C)(C=O)[C@H](O)CC[C@@]4(C)[C@@H]2CC[C@H]1C3 | 51.3
C=C1C[C@@]23CC[C@@H]4C(C)(C)[C@H](OC(C)=O)CC[C@@]4(C)[C@@H]2CC[C@H]1C3 | > 75.7
C=C1C[C@@]23CC[C@H]4[C@@](C)(CCC[C@@]4(C)C(=O)O)[C@@H]2CC[C@@H]1C3 [KAURENOIC ACID] | 50.7
COc1cccc2c1C(=O)c1c(O)c3c(c(O)c1C2=O)C[C@@](O)(C(=O)CO)C[C@@H]3O[C@H]1C[C@H](N)[C@H](O)[C@H](C)O1 [DOXORUBICIN] | 0.42
C=C1C[C@@]23CC[C@H]4[C@@](C)(CC[C@@H](O)[C@@]4(C)C(=O)O)[C@@H]2CC[C@H]1C3 | > 78.6

Tested on: not listed separately
Experiment: Cytotoxicity against human HL60 cells after 72 hrs by alamar blue assay
Format: functional, cell-based
Conditions: HL-60, 72 h
Outline: as §1

Structure (SMILES) | IC50 [µM]
C=C1C[C@@]23CC[C@@H]4[C@](C)(CO)[C@H](O)CC[C@@]4(C)[C@@H]2CC[C@H]1C3 | 82.2
C=C1C[C@@]23CC[C@@H]4C(C)(C)[C@H](O)CC[C@@]4(C)[C@@H]2CC[C@H]1C3 | 34.2
C=C1C[C@@]23CC[C@@H]4[C@](C)(C=O)[C@H](O)CC[C@@]4(C)[C@@H]2CC[C@H]1C3 | 32.8
C=C1C[C@@]23CC[C@@H]4C(C)(C)[C@H](OC(C)=O)CC[C@@]4(C)[C@@H]2CC[C@H]1C3 | > 75.7
C=C1C[C@@]23CC[C@H]4[C@@](C)(CCC[C@@]4(C)C(=O)O)[C@@H]2CC[C@@H]1C3 [KAURENOIC ACID] | 44.1
COc1cccc2c1C(=O)c1c(O)c3c(c(O)c1C2=O)C[C@@](O)(C(=O)CO)C[C@@H]3O[C@H]1C[C@H](N)[C@H](O)[C@H](C)O1 [DOXORUBICIN] | 1.53
C=C1C[C@@]23CC[C@H]4[C@@](C)(CC[C@@H](O)[C@@]4(C)C(=O)O)[C@@H]2CC[C@H]1C3 | 76.1

Tested on: not listed separately
Experiment: Cytotoxicity against mouse B16F10 cells after 72 hrs by alamar blue assay
Format: functional, cell-based
Conditions: B16-F10, 72 h
Outline: as §1

Structure (SMILES) | IC50 [µM]
C=C1C[C@@]23CC[C@@H]4[C@](C)(CO)[C@H](O)CC[C@@]4(C)[C@@H]2CC[C@H]1C3 | 82.2
C=C1C[C@@]23CC[C@@H]4C(C)(C)[C@H](O)CC[C@@]4(C)[C@@H]2CC[C@H]1C3 | 66.3
C=C1C[C@@]23CC[C@@H]4[C@](C)(C=O)[C@H](O)CC[C@@]4(C)[C@@H]2CC[C@H]1C3 | 69.5
C=C1C[C@@]23CC[C@@H]4C(C)(C)[C@H](OC(C)=O)CC[C@@]4(C)[C@@H]2CC[C@H]1C3 | > 75.7
C=C1C[C@@]23CC[C@H]4[C@@](C)(CCC[C@@]4(C)C(=O)O)[C@@H]2CC[C@@H]1C3 [KAURENOIC ACID] | 54.8
COc1cccc2c1C(=O)c1c(O)c3c(c(O)c1C2=O)C[C@@](O)(C(=O)CO)C[C@@H]3O[C@H]1C[C@H](N)[C@H](O)[C@H](C)O1 [DOXORUBICIN] | 4.23
C=C1C[C@@]23CC[C@H]4[C@@](C)(CC[C@@H](O)[C@@]4(C)C(=O)O)[C@@H]2CC[C@H]1C3 | > 78.6

Tested on: PBMC
Experiment: Cytotoxicity against concanavalin-A stimulated human PBMC after 72 hrs by alamar blue assay
Format: cell-based
Conditions: not given
Outline: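 ConA 10 µg/mL added at culture start; compounds (0.39–25 µg/mL, DMSO) added after 24 h, 72 h incubation. Alamar blue added 24 h before end, absorbance 570/600 nm. IC50 by nonlinear regression, three independent experiments in duplicate.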

Structure (SMILES) | IC50 [µM]
C=C1C[C@@]23CC[C@@H]4[C@](C)(CO)[C@H](O)CC[C@@]4(C)[C@@H]2CC[C@H]1C3 | 29.4
C=C1C[C@@]23CC[C@@H]4C(C)(C)[C@H](O)CC[C@@]4(C)[C@@H]2CC[C@H]1C3 | 22.5
C=C1C[C@@]23CC[C@@H]4[C@](C)(C=O)[C@H](O)CC[C@@]4(C)[C@@H]2CC[C@H]1C3 | 23.8
C=C1C[C@@]23CC[C@@H]4C(C)(C)[C@H](OC(C)=O)CC[C@@]4(C)[C@@H]2CC[C@H]1C3 | > 75.7
C=C1C[C@@]23CC[C@H]4[C@@](C)(CCC[C@@]4(C)C(=O)O)[C@@H]2CC[C@@H]1C3 [KAURENOIC ACID] | 80.8
COc1cccc2c1C(=O)c1c(O)c3c(c(O)c1C2=O)C[C@@](O)(C(=O)CO)C[C@@H]3O[C@H]1C[C@H](N)[C@H](O)[C@H](C)O1 [DOXORUBICIN] | 9.36
C=C1C[C@@]23CC[C@H]4[C@@](C)(CC[C@@H](O)[C@@]4(C)C(=O)O)[C@@H]2CC[C@H]1C3 | > 78.6

Reference: ChEMBL document CHEMBL3351630, “ent-Kaurane diterpenes from the stem bark of Annona vepretorum (Annonaceae) and cytotoxic evaluation” (Bioorg Med Chem Lett, 2014)
